Consider ten compounds from paper PMC7497186 (The Journal of Pharmacy and Pharmacology, 2020).

The target of one data set is T1, human recombinant 5-LOX (Homo sapiens, UniProt P09917).
T1 sequence (P09917 1-674): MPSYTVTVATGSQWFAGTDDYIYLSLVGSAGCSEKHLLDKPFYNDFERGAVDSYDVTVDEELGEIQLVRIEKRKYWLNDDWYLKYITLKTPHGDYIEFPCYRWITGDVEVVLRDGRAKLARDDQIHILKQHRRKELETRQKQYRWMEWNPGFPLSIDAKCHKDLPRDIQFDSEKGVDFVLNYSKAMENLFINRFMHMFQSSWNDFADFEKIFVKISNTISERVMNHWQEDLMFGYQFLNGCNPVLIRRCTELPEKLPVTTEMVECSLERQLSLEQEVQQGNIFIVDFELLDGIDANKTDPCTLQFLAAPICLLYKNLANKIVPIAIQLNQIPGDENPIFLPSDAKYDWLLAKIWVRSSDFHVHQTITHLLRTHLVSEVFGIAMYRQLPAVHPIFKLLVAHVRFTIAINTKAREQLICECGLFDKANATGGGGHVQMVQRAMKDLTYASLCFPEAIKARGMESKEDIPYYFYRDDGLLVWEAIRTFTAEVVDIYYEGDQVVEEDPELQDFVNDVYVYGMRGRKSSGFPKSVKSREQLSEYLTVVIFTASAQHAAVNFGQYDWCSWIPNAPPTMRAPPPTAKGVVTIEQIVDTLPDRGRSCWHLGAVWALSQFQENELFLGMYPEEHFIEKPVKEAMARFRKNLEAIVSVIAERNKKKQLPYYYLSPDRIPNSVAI
Description: 5-LOX inhibition, UV-Vis spectrophotometric assay. In kind it is biochemical. The following applies: for inhibition at 10 µM: read-out: % inhibition of 5-LOX. The method in brief:
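Human recombinant 5-LOX (0.5 unit/ml final) pre-incubated 5 min at RT in the dark with test compound, CaCl2 (0.4 mm final), L-α-phosphatidylcholine type II-S (24 µg/ml final) and ATP (0.2 mm final). Reaction started with arachidonic acid (50 µm final) in quartz microcuvettes. 5-HpETE conjugated diene formation followed as absorbance increase at 234 nm (ε = 25 000 M−1 cm−1).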

The test system of another data set is SW480 cells. The experiment in a line: Cytotoxicity, acid phosphatase assay, SW480 cells. In kind it is cell-based, human. Particulars: 10, 30 and 50 µM, 24 h. The essentials: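 SW480 cells seeded at 4 × 10^4 per well 24 h before compound exposure, then exposed to test compound for 24 h. Wells washed with PBS. Acid phosphatase substrate (p-nitrophenyl phosphate in sodium acetate, 0.1% Triton X-100, pH 5.5) added for 1 h at 37°C, 5% CO2, in the dark. Stopped with NaOH; absorbance read at 405 nm. Mean ± SEM, n = 4.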

The test system of a further data set is IL-10−/− colitis mice. The following applies: IL-10 -/- murine model of colitis; cited from earlier work.
The test system of data set [1] is IL-6 in THP-1 macrophages. The experiment in a line: Cytokine profiling THP-1 macrophages: IL-6. The data set is classed as cell-based, human. The following applies: for level of IL-6: 24 h, CTRL 1 1.666 ± 0.256; for inhibition at 10 µM: Homo sapiens, THP-1, read-out: IL-6 inhibition over CTRL 1.
The next data set relates to THP-1 macrophages. The experiment in a line: Cytotoxicity, acid phosphatase assay, THP-1 macrophages. The data set is classed as cell-based, human. Particulars: 10, 30 and 50 µM, 24 h. The essentials: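 THP-1 monocytes seeded at 4 × 10^4 per well, PMA-differentiated for 48 h, then rested for 3 days. Macrophages exposed to test compound for 24 h and washed with PBS. p-Nitrophenyl phosphate substrate (sodium acetate, 0.1% Triton X-100, pH 5.5) added for 1 h at 37°C in the dark. Stopped with NaOH; read at 405 nm. Mean ± SEM, n = 4.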

For data set [2], the system named is TNF-α in THP-1 macrophages. Description: Cytokine profiling THP-1 macrophages: TNF-α. The following applies: for level of TNF-α: CTRL 1 22.305 ± 2.753; for inhibition at 10 µM: Homo sapiens, THP-1, read-out: % inhibition of TNF-α. In kind it is cell-based, human.
The test system of data set [3] is nitric oxide (NO) released from SW480 cells. The experiment in a line: Nitric oxide inhibition, GREISS assay, LPS-induced SW480 cells. In kind it is cell-based, human. The following applies: for inhibition at 10 µM: SW480, read-out: % inhibition of NO released; for % inhibition of NO released: 10 µM, mean ± SEM, n = 3. The method in brief: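 SW480 cells stimulated with 1 µg/ml S. typhimurium LPS plus IFN-γ for 48 h at 37°C, 5% CO2. Fresh supernatant mixed with an equal volume of sulphanilamide for 10 min at RT in the dark, then NED added for 20 min. Absorbance read at 540 nm; nitrite quantified against a 0–100 NO2 standard curve. Mean ± SEM, n = 3.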

Data set [4] deals with IL-8 from LPS-induced SW480 cells. The experiment in a line: IL-8 from LPS-induced SW480 cells. In kind it is cell-based, human. The following applies: for level of IL-8: 10 µM, LPS-induced SW480 cells, CTRL 1 3.324 ± 0.076; for inhibition at 10 µM: Homo sapiens, SW480, read-out: % inhibition of IL-8 over CTRL 1.
Another data set relates to DSS colitis mice. Particulars: cited from earlier work.
For data set [5], the system named is nitric oxide (NO) released from SW480 cells. Particulars: read-out: IC50 NO inhibition, reported value; literature value; cited from earlier work.
Data set [6] deals with IL-1β in THP-1 macrophages. Description: Cytokine profiling THP-1 macrophages: IL-1β. In kind it is cell-based, human. Particulars: 10 µM, LPS-stimulated THP-1 macrophages; CTRL 1 0.329 ± 0.042.
Setting [7] is: 10 µM, LPS-stimulated THP-1 macrophages.
[8] abbreviates: Homo sapiens, SW480, read-out: IC50 NO inhibition.

Read-outs that look alike come from different tables or passages of the source.

As to `CC(Cc1ccc(O)c(O)c1)C(C)Cc1ccc(O)c(O)c1` (stereo not drawn) [NDGA, nordihydroguaiaretic acid, reference compound], the “% inhibition of 5-LOX” value on human recombinant 5-LOX (screened at 10 µM, mean ± SEM, n = 3) is on record as 51.92 ± 1.01%.
`O=C(O)c1ccc(C[C@@]2(C3=Cc4ccccc4C3)Cc3ccccc3[C@H]2O)cc1` [compound 2, 4-(((1'S,2'S)-1'-hydroxy-1',3'-dihydro-1H,2'H-[2,2'-biinden]-2'-yl)methyl)benzoic acid]: in the data set with SW480 cells, the “cytotoxicity in SW480 cells” value is listed as “no cytotoxicity effects”. The DAI result in the data set on IL-10−/− colitis mice and in the data set on DSS colitis mice (acute 5% DSS murine model of colitis) was “reduced” throughout. The inhibition at 10 µM was determined as 45.3 ± 5.28% at human recombinant 5-LOX; 92.1% in [1]; 45.2% in data set [2]; 56.5 ± 3.09% in [3] (Homo sapiens); 23.9% in data set [4]. The “level of IL-6” value in data set [1] (setting [7]) is 0.132 ± 0.038 pg/µg ml. Besides, in the data set with THP-1 macrophages, the “cytotoxicity in THP-1 macrophages” value was “no cytotoxicity effects”. Further, in [2] (setting [7]), the “level of TNF-α” value came to 11.613 ± 0.162 pg/µg ml. For the same compound, in [3] (setting [8]), the half-maximal inhibitory concentration (IC50) came to 19.7 ± 7.88 µM. Also, in data set [4], the “level of IL-8” value came out at 2.529 ± 0.058 pg/µg ml. The “colon cytokine levels of TNFα, IL-6 and IL1b” value in the data set with DSS colitis mice (DSS colitis mice) is on record as “reduced”. Moreover, the “MPO activity, a measure of inflammatory cell infiltration” value in the data set with DSS colitis mice (murine model of colitis, model not given) is “significantly reduced”.
Take `O=C(O)c1ccc(C[C@@]2(C3=Cc4ccccc4C3)Cc3ccccc3C2=O)cc1` [compound 6, (S)-4-((1'-oxo-1',3'-dihydro-1H,2'H-[2,2'-biinden]-2'-yl)methyl)benzoic acid]: the “% inhibition of NO released” value in [3] (LPS-induced SW480 cells) is recorded as “inhibited NO production”.
For `O=C(O)c1ccc(CC2(C3=Cc4ccccc4C3)Cc3ccccc3C2)cc1` [compound 7, 4-((1',3'-dihydro-1H,2'H-[2,2'-biinden]-2'-yl)methyl)benzoic acid], in the data set on SW480 cells, the “cytotoxicity in SW480 cells” value is reported as “no cytotoxicity effects”. Further, the inhibition at 10 µM at human recombinant 5-LOX came out at 39.7 ± 4.95%. For the same compound, in [1] (setting [7]), the “IL-6 inhibition over CTRL 1” value is on record as “less potent but statistically significant”. The “cytotoxicity in THP-1 macrophages” value in the data set on THP-1 macrophages is reported as “no cytotoxicity effects”. In data set [3] (LPS-induced SW480 cells), the “% inhibition of NO released” value is reported as “inhibited NO production”. In data set [4], the “level of IL-8” value is 2.676 ± 0.142 pg/µg ml and the inhibition at 10 µM was determined as 19.5%.
For `O[C@@H]1c2ccccc2C[C@@]1(Cc1ccccc1)C1=Cc2ccccc2C1` [compound 8, (1S,2S)-2-benzyl-2,3-dihydro-1H,1'H-[2,2'-biinden]-1-ol], the “level of IL-6” value in [1] (setting [7]) was 0.075 ± 0.019 pg/µg ml. Also, the inhibition at 10 µM in data set [1] came out at 95.5%; in data set [2], 33%; in data set [4], 31.2%. Moreover, in data set [2] (setting [7]), the “level of TNF-α” value amounted to 14.193 ± 1.685 pg/µg ml. Further, the “level of IL-8” value in data set [4] was found to be 2.288 ± 0.059 pg/µg ml.
As to `O=C1c2ccccc2C[C@@]1(Cc1ccccc1)C1=Cc2ccccc2C1` [compound 9, (S)-2-benzyl-2,3-dihydro-1H,1'H-[2,2'-biinden]-1-one], in data set [3] (LPS-induced SW480 cells), the “% inhibition of NO released” value was “inhibited NO production”. Moreover, the half-maximal inhibitory concentration (IC50) in [3] (setting [8]) came out at 20.5 ± 2.89 µM.
Turning to `C[C@]12CCC(=O)C=C1CC[C@@H]1[C@@H]2[C@@H](O)C[C@@]2(C)[C@H]1CC[C@]2(O)C(=O)CO` [hydrocortisone, reference compound], the inhibition at 10 µM in data set [3] (Homo sapiens) turned out to be 43.5 ± 12.3%. Also, the half-maximal inhibitory concentration (IC50) in data set [3] (setting [8]) is 48.7 µM.
As for `CC(c1cc2ccccc2s1)N(O)C(N)=O` (stereo not drawn) [zileuton, reference compound], on human recombinant 5-LOX, the inhibition at 10 µM was 45.2 ± 5.36%.
With `COc1c(O)cc2oc3cc(O)c(CC=C(C)C)c(O)c3c(=O)c2c1CC=C(C)C` [α-mangostin, reference compound], the IC50 in data set [5] is 12.2 µM; in data set [3] (read-out: IC50 NO inhibition, LPS-induced SW480 cells), 8.87 ± 1.18 µM. Besides, in data set [3] (LPS-induced SW480 cells), the “% inhibition of NO released” value is on record as 61.63 ± 7.50%.
For “Infliximab: positive control; anti-TNF-α therapy for IBD treatment”, in data set [6], the “level of IL-1β” value stood at 0.329 ± 0.059 pg/µg ml. Also, the “level of IL-6” value in data set [1] (setting [7]) is 0.924 ± 0.180 pg/µg ml. Besides, in data set [2] (setting [7]), the “% inhibition of TNF-α” value is given as 99.98% and the “level of TNF-α” value amounted to 0.002 ± 0 pg/µg ml.

Broadly, the inhibition is the share of the control response that was lost under treatment. The term IC50 denotes the midpoint of a concentration-inhibition curve.
